Measured values taken from ChEMBL document CHEMBL1126796, “2-(Alkylamino)nicotinic acid and analogs. Potent angiotensin II antagonists” (J Med Chem, 1993).
Values belong to the molecule of their own block, whether it stands above or below them.

Tests used:
[1] = Area under curve after oral dose of 10 mg/kg; format: ADME, organism-based; design: dose 10 mg/kg, route oral; conditions: in vivo
How it was run: (§1)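 Male Sprague-Dawley-derived rats were dosed with compound in normal saline (1 mL/kg), by gavage or as a slow IV bolus into the jugular vein. Heparinized tail-vein blood was taken at 0.25-24 h, extracted liquid-liquid and assayed by reverse-phase HPLC. Cmax is the observed peak concentration and AUC is mean (SEM). F compares oral with IV AUC, corrected for dose and assuming dose proportionality.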

[2] = Area under curve after oral dose of […]; format: ADME, organism-based; conditions: in vivo
[3] = Area under curve after oral dose of 3.87 mg/kg; format: ADME, organism-based; design: dose 3.87 mg/kg, route oral; conditions: in vivo; how it was run: as §1
[4] = Cmax value after oral dose of 10 mg/kg; format: ADME, organism-based; design: dose 10 mg/kg, route oral; conditions: in vivo; how it was run: as §1
[5] = Cmax value after oral dose of […]; format: ADME, organism-based; conditions: in vivo
[6] = Cmax value after oral dose of 3.87 mg/kg; format: ADME, organism-based; design: dose 3.87 mg/kg, route oral; conditions: in vivo; how it was run: as §1
[7] = Volume of distribution of central compartment (dose+ plasma concentration at time zero) after intravenous dose of 3.87 mg/kg; format: ADME, organism-based; design: dose 3.87 mg/kg, route intravenous; conditions: read-out: VI
How it was run: (§2)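 Jugular-vein slow iv bolus (normal saline, 1 mL/kg) in male Sprague-Dawley-derived rats. Plasma was sampled via the tail vein at 0.1–24 h and measured by reverse-phase HPLC after liquid-liquid extraction. Central volume was taken as dose divided by plasma concentration at time zero. Terminal-phase volume was derived from clearance and the plasma elimination rate constant.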

[8] = Volume of distribution of the terminal phase (CLp+ plasma elimination rate constant) after intravenous dose of 3.87 mg/kg; format: ADME, organism-based; design: dose 3.87 mg/kg, route intravenous; conditions: read-out: Vbeta; how it was run: as §2
[9] = Tmax value after oral dose of 10 mg/kg; format: ADME, organism-based; design: dose 10 mg/kg, route oral; conditions: in vivo
How it was run: (§3)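 Male Sprague-Dawley-derived rats. Compound was given in normal saline at 1 mL/kg, either as a slow iv bolus into the jugular vein or orally by gavage. Plasma underwent liquid-liquid extraction and reverse-phase HPLC. Terminal elimination half-life and time of observed peak concentration were taken from the profiles.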

[10] = Tmax value after oral dose of […]; format: ADME, organism-based; conditions: in vivo
[11] = Plasma clearance after intravenous dose of 3.87 mg/kg; format: ADME, organism-based; design: dose 3.87 mg/kg, route intravenous; conditions: read-out: Clp
How it was run: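 Male Sprague-Dawley-derived rats received a slow iv bolus into the jugular vein of the compound in normal saline (1 mL/kg). Tail-vein heparinized blood was drawn from 0.1 to 24 h and assayed by reverse-phase HPLC after liquid-liquid extraction. Total plasma clearance was calculated as dose divided by AUC and reported as mean (SEM).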

[12] = Bioavailability after oral dose of 10 mg/kg; format: ADME, organism-based; conditions: eutheria, in vivo; how it was run: as §1
[13] = Bioavailability after oral dose of […]; format: ADME, organism-based; conditions: eutheria, in vivo
[14] = Bioavailability after oral dose of 3.87 mg/kg; format: ADME, organism-based; conditions: eutheria, in vivo; how it was run: as §1
[15] = Tmax value after oral dose of 3.87 mg/kg; format: ADME, organism-based; design: dose 3.87 mg/kg, route oral; conditions: in vivo; how it was run: as §3
[16] = Half-life period of compound after intravenous dose of 3.87 mg/kg; format: ADME, organism-based; design: dose 3.87 mg/kg, route intravenous; conditions: in vivo; how it was run: as §3
[17] = biological target: T1, Type-1 angiotensin II receptor A (Rattus norvegicus, UniProt P25095); assay: Binding affinity against angiotensin II receptor from rat liver
T1 sequence (P25095 whole entry): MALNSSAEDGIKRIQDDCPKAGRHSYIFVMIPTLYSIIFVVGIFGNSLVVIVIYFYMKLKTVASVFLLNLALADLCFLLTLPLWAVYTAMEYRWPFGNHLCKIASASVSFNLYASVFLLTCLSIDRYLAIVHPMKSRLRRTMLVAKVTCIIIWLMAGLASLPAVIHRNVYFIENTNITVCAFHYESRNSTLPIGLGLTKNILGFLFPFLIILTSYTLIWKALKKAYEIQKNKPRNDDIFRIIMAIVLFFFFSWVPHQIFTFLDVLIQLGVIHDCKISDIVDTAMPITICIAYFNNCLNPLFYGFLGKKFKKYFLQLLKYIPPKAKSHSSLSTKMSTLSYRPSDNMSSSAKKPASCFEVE
How it was run: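 Rat liver membranes were incubated with [125I]-saralasin to measure angiotensin II type 1 receptor binding. Nonspecific binding was defined with 1 µM angiotensin.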

[18] = tested on: Rattus norvegicus; assay: % decrease in blood pressure after 4 hours at a dose of 10 mg/kg in male rats by using Renal artery hypertensive model; format: functional
How it was run: (§4)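 Male Sprague-Dawley rats (300-350 g) were made hypertensive by renal artery ligation and used on day 6 or 7 after ligation. Arterial pressure was measured from an indwelling femoral artery catheter, with blood pressure and heart rate recorded on line. Read-out is % decrease in blood pressure at 4 h, ±SEM, with number of rats.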

[19] = tested on: Rattus norvegicus; assay: % decrease in blood pressure after 4 hours in male rats at a dose of 1 mg/kg by using Renal artery hypertensive model; format: functional; how it was run: as §4
[20] = tested on: Rattus norvegicus; assay: % decrease in blood pressure after 4 hours in male rats at a dose of 3 mg/kg by using Renal artery hypertensive model; format: functional; how it was run: as §4
[21] = biological target: T2, Type-1 angiotensin II receptor (Oryctolagus cuniculus, UniProt P34976); assay: Antagonistic ability of angiotensin II to contract rabbit aorta; format: functional, tissue-based; conditions: read-out: pA2 (converted)
T2 sequence (P34976 whole entry): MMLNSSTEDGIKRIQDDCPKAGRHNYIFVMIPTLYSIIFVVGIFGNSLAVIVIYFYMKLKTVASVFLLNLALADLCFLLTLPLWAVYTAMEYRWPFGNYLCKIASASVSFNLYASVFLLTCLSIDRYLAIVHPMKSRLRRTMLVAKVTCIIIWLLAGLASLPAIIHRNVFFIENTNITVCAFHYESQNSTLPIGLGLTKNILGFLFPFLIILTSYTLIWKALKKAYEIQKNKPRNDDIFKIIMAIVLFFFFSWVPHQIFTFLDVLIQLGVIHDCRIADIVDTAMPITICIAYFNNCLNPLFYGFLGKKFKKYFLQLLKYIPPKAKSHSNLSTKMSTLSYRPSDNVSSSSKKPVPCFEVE
How it was run: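 Angiotensin II contraction of rabbit aortic rings. Full pA2 from several drug concentrations by Schild plot (log drug concentration vs log(EC50 ratio-1)); EC50 ratio is the angiotensin II EC50 with drug over that without drug.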

AUC [1]: 2.83 µg/h/mL
AUC [2]: 6.65 µg/h/mL
AUC [3]: 2.38 µg/h/mL
Cmax [4]: 840 ng/mL
Cmax [5]: 1470 ng/mL
Cmax [6]: 510 ng/mL
Vd [7]: 0.08 L/kg
Vd [8]: 0.42 L/kg
Tmax [9]: 0.9 h
Tmax [10]: 1.1 h
clearance [11]: 0.85 mL/min
bioavailability [12]: 4.8%
bioavailability [13]: 4.8%
bioavailability [14]: 10.3%
Tmax [15]: 1.3 h
half-life [16]: 1.5 h
Ki [17]: 1.77 nM
SMILES: CCCCN(Cc1ccc(-c2ccccc2-c2nn[nH]n2)cc1)c1ncncc1C(=O)O.Cl
Decrease in blood pressure [18]: 41%
Decrease in blood pressure [19]: 10%
Decrease in blood pressure [20]: 18%

Kb [21]: 0.1 nM
SMILES: CCc1cc(OCc2ccc(-c3ccccc3-c3nn[nH]n3)cc2)c2nc(OC(C)C)ccc2n1
